Screening data as filed in PubChem.
Statin myotox sup = suppression of simvastatin myotoxicity | C2C12 myotubes + simvastatin, ATP luminescence, 48 h; scaled: DMSO 0, geranylgeraniol control 100 | rescue of ATP level, % at 7.49 µM | 330,000 compounds, 0.78% hits | AID 602340;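 active means mean ATP rescue above about 67%, or every replicate alone reaching that limit, limit read from the data, passing the limit was not always enough; inconclusive means no clear call, values can overlap the other calls; inactive means mean under the limit and some replicate under it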;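 further: myotubes were challenged with 10 µM simvastatin during compound exposure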
Xi reactivation = reactivates the inactive X chromosome in mouse fibroblasts; activation, % at 7.58 µM; XiGFP mouse fibroblasts, % GFP-positive cells imaging, 3 d; cells co-treated with 5-aza-dC sensitizer; scaled so ellipticine positive control = 100%; 360,000 compounds, 0.055% hits;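 active means mean normalized replicate activation at least 10% and every replicate at or above 10%; inconclusive means only one of the two criteria met; inactive means mean below 10% and not all replicates reach 10%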;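 further: 0% = median of on-plate neutral control wells and 100% = ellipticine 6 µM median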
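Material: XiGFP fibroblasts, SV40-immortalized; Buffer or medium: DMEM containing 5-aza-dC; Compound dosing: single point; Times: 3 days compound exposure.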
PglD DTNB = PglD (C. jejuni) enzyme inhibition | AID 602405 | inhibition, % at 12.5 µM | purified PglD enzyme, DTNB colorimetric CoA detection | 360,000 compounds, 0.098% hits; in the data active means inhibition above about 16%, passing the limit was not always enough; inconclusive means no clear call, values can overlap the other calls
DENV2 CPE = inhibitors of DENV2 cytopathic effect; DENV2-infected cells, cytopathic effect rescue, plate reader; CPE inhibition, % at 9.99 µM; 350,000 compounds, 1.7% hits; AID 651640; in the data active means CPE inhibition above about 20%, passing the limit was not always enough; inconclusive means no clear call, values can overlap the other calls; tested in BHK-21 cells;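 further: 0% = median of neutral control wells and 100% = median of positive control wells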
FGF22 binding = shifts melting point of recombinant human FGF22. 340,000 compounds, 1.5% hits. recombinant FGF22 thermal shift, SYPRO orange fluorescence; percent of sucrose octasulfate shift, DMSO zero. activity (Tm shift, normalised), % at 9.99 µM. Q9HCT0. AID 651658;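 active means mean Tm shift, scaled 0 neutral to 100 positive control, at about 1.3% or above, every replicate too, limit read from the data; inconclusive means no clear call, values can overlap the other calls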
Target sequence (Q9HCT0 whole entry, looked up): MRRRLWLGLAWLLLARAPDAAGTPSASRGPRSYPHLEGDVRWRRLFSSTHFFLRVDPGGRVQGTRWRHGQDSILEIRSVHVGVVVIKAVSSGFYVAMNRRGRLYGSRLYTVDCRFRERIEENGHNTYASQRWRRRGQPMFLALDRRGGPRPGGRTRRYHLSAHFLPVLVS
E-sel inducer = E-selectin induction on HUVECs; P16581; AID 686992; 260,000 compounds, 0.37% hits; activation, % at 7.58 µM; HUVEC E-selectin immunofluorescence imaging; normalized: neutral wells 0, TNF-alpha wells 100;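 active means mean E-selectin-positive cell signal at least 10% of the positive control, reached in at least 60% of replicates, without over 20% cell loss; inconclusive means no rule given, readout overlaps actives, possibly toxicity-flagged; inactive means the rest, including those meeting only one limit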
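Material: HUVEC primary endothelial cells; Amount: 3,000 cells per well; Dosing: single concentration; Medium: EGM-2 growth medium on 0.1% gelatin-coated wells; Read-out basis: percent E-selectin-positive cells; Signal: immunofluorescence imaging; Control set: TNF-alpha, DMSO.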
* = called active by the depositor; ? = inconclusive; · = no result shown; ! = a repeat was not active. Only some compounds are listed: those with a hit (about 3.3% of all), similar ones and a draw of the others.

SMILES	Statin myotox sup	Xi reactivation	PglD DTNB	DENV2 CPE	FGF22 binding	E-sel inducer
Cc1nc(SCC(=O)c2cc3ccccc3oc2=O)c(C#N)c(-c2cccs2)c1C(=O)Nc1ccccc1	·	0	·	-2	43*	-3
CCCC#Cc1cnc2c(c1)C(=O)N([C@H](C)CO)C[C@H](C)[C@H](CN(C)C(=O)Nc1ccccc1F)O2	15	-1	4	-2	0	0
COc1ccc(NC(=O)N(C)C[C@@H]2OCCCC[C@@H](C)Oc3ccc(NC(=O)c4ccncc4)cc3C(=O)N([C@H](C)CO)C[C@H]2C)cc1	·	0	2	20*	0	0
Cc1noc(C)c1NC(=O)Nc1ccc2c(c1)CC(=O)N([C@@H](C)CO)C[C@H](C)[C@@H](CN(C)C(=O)NC(C)C)O2	-14	1	-2	-16	0	2
COc1ccc(Nc2ccc(S(=O)(=O)N3CCCCC3)cc2[N+](=O)[O-])cc1	·	0	-1	·	·	0
CCOC(=O)[C@]12CCCC=C1N(Cc1ccco1)C(=O)[C@H](CC(=O)N1CCC(c3ccccc3)CC1)C2	·	0	·	38*	0	·
COc1ccc(COCC23N=C4SCCCN4[C@H](c4ccccc4O2)[C@H]3COC(=O)c2ccccc2)cc1	·	·	-3	-4	0	·
CCOC(=O)c1c(C)[nH]c(C(=O)OCC(=O)N(CC)c2c(N)n(Cc3ccccc3)c(=O)[nH]c2=O)c1C	7	0	-5	-5	0	·
COc1ccc(CN(C)C[C@@H]2Oc3ccc(NS(=O)(=O)c4cccs4)cc3C(=O)N([C@@H](C)CO)C[C@H]2C)cc1	·	-1	2	32*	0	-9
CSc1ncccc1C(=O)N1CCCC(C(=O)c2ccc3ccccc3c2)C1 (stereo not given)	0	0	-2	16	43*	0
C[C@H](CO)N1C[C@H](C)[C@@H](CN(C)S(=O)(=O)c2ccccc2)Oc2ccc(NC(=O)Nc3ccc(C(F)(F)F)cc3)cc2C1=O	1	0	4	0	0	431*!
C[C@H](CO)N1C[C@H](C)[C@@H](CN(C)Cc2cccnc2)Oc2cc(-c3ccccc3F)ccc2S1(=O)=O	-17	-1	·	46*	·	1
N#C[C@@H]1[C@H](c2ccccc2C2=CCCCC2)[C@@H](CO)N1C(=O)c1ccccn1	·	0	·	27*	0	0
COc1ccc(CCNC(=O)C(NC(=O)OCc2ccccc2)C(C)C)cc1OC (stereo not given)	15	0	·	-1	0	0
Cc1cc(C)c2cc(CN(Cc3ccco3)C(=O)NCc3ccccc3)c(=O)[nH]c2c1	110*	·	7	·	·	·
C[C@@H]1CCCCO[C@@H](CN(C)S(C)(=O)=O)[C@@H](C)CN([C@H](C)CO)C(=O)c2cc(NC(=O)CCCN(C)C)ccc2O1	2	0	1	-3	0	49*
C=C[C@@H](OC)[C@H](OC(=O)Nc1ccc(SC)cc1)c1ccc(OCCO)cc1	·	·	1	21*	0	·
COc1ccc(CN(C)C[C@H]2Oc3ccc(NS(=O)(=O)c4c(C)noc4C)cc3C(=O)N([C@@H](C)CO)C[C@@H]2C)cc1	·	0	0	25*	0	19
COC(=O)c1ccc(CN2CC(=O)N3[C@H](C2)[C@@H](c2ccc(Br)cc2)[C@@H]3CO)cc1	·	0	·	6	0	0
O=C(N[C@@H]1CC[C@H](CC(=O)N2CCCCC2)O[C@@H]1CO)c1cccc(F)c1	0	1	0	10	0	1
O=C(Cn1c(-c2ccccc2)c[n+]2ccsc12)c1ccccc1	-84	0	-3	-7	0	·
O=C(Nc1ccc(-c2csc(Nc3cccc(C(F)(F)F)c3)n2)cc1)c1ccccc1	-5	0	-1	-7	0	1
COC(=O)[C@@H]1[C@@H](CO)[C@@H]2Cn3c(ccc(-c4ccc(F)cc4)c3=O)[C@@H]2N1C(=O)C1CCC1	-16	0	1	-3	0	0
Cc1nn(CC(=O)NC2CCS(=O)(=O)C2)c(C)c1S(=O)(=O)N(C)C (stereo not given)	13	0	-7	-3	0	·
CCOC(=O)Cn1c(=O)oc2cc(S(=O)(=O)NC3CCCCC3)ccc21	9	·	-4	·	·	·
CC(C)NC(=O)N1C[C@@H]2[C@H](c3ccccc31)[C@@H](CO)N2C(=O)c1cccnc1	14	0	-3	7	0	0
C[C@@H]1CN([C@@H](C)CO)C(=O)Cc2cc(NS(=O)(=O)c3ccc(F)cc3)ccc2O[C@H]1CN(C)S(=O)(=O)c1cccs1	1	-1	4	-3	0	0
C[C@@H]1CN([C@H](C)CO)C(=O)c2cc(NC(=O)Cn3cnnn3)ccc2O[C@@H]1CN(C)C(=O)Nc1ccccc1	·	1	-2	7	0	0
